# Tested on: MS2 coat protein
# Assay: apparent Kd, MS2 coat protein; higher = weaker binding; RNA-MaP array; FMN 200 µM where present
# Outline: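 Stalled E. coli RNA polymerase produced the designs on Illumina sequencing-chip clusters. SNAP-549-labelled MS2 coat protein was added from 0.7 or 1.5 nM, doubling to 3 µM, without and then with constant ligand, in 100 mM Tris-HCl pH 7.5, 80 mM KCl, 4 mM MgCl2, BSA, DTT, yeast tRNA and Tween-20. The apparent Kd is the median of filtered per-cluster fits of green signal normalised to red-channel RNA signal and control-cluster median Fmax.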
# [1] = designed as: OFF switch for flavin mononucleotide, no ligand
# [2] = ligand present: flavin mononucleotide, designed as: OFF switch for flavin mononucleotide
# [3] = designed as: ON switch for flavin mononucleotide, no ligand
# [4] = ligand present: flavin mononucleotide, designed as: ON switch for flavin mononucleotide
Sequence,apparent Kd [1] [nM],apparent Kd [2] [nM],apparent Kd [3] [nM],apparent Kd [4] [nM]
CGGCAUCAUGUAGGAUAUGCGUGGCGAAGCUAUGCAGAAGGACAUGAGGAUCACCCAUGUCUUAGCUAGCGUACUAGCUUGCCG,6.24,16.6,,
AGCUGGUGACAGCAUCCAUCAUAACAUGAGGAUCACCCAUGUAGAAGGCUGUACGGUUACCGUACAGAGGAUAUACAAUGAUGG,7.4,7.32,,
GCUUUAGCACAUGAGGAUCACCCAUGUAGCGUGGGCUUACACAGAAGGGCAAACCGUUACGGGAUGUAGGAUAUGUGCAAAAUG,,,196,68.6
AUGGGACAUGAGGAUCACCCAUGUCCGGUAUAUCGAGGAUAUGGGAUGCUCUUAAUGUAACCAGAAGGCGAUAAAA,,,16.6,18.9
ACAUGAGGAUCACCCAUGUAUACAUAGGAUAUUGGUGAUCAGGGAUGUUUUACAGGAUAUGUCUGCGAGAAGGAUGCAAGUACA,,,352,151
CGGCGACAUGAGGAUCACCCAUGUCAAGAGUGGUCAGGAUAUGGUAUGAGAUGAGUAUGGCCAGAAGGGACAUAAG,,,29.1,21.2
CCGACGAAAGUCGAACGAUGUAGCAGAAGGACAUGAGGAUCACCCAUGUCAGCUGUAACAGCCAUGUAGGAUAUGCUACAUCGC,4.16,5.51,,
AUAUCAAGCAAGGAUAUGCAAAUGGUUAUUUAUGCAGAAGGUGCAACAUGAGGAUCACCCAUGUUUCUGGGUUU,64.4,101,,
UGGUACAUGAGGAUCACCCAUGUAAGAGCCCUCAUGCGAUGUAGAAGGAUAAUGGGAGUACUGCUAUAGGAUAUACAUGAGUUU,145,147,,
AGCUAGUGAGGAUAUACGAACAUGUCAAAAGACGUGAAUAAACAUGAGGAUCACCCAUGUAGAAGGCACUAGCA,17.5,16.2,,
UUGUACCGGUGAGGAUAUUUUUGAUAGAACUUUAUGAUAUACAUGAGGAUCACCCAUGUUACUUUAAAGAAGGCAUCGGAUUAU,19.4,15.3,,
GCGCCAUCGUGAGAUGGCGUAUAUACAUGAGGAUCACCCAUGUAGGAUAUCGAUUGCUUUGCAGUCGAGAAGGGCAUGUAAUUU,33.5,43.9,,
ACAUGAGGAUCACCCAUGUAUUACAUGGUUAAGUUUAUUAACAGAAGGCGAAAUUACCACUUGAUCGAGGAUAUGUAUUCUAUU,49.1,43.4,,
ACGGACCUAGGAUAUACAUGAGGAUCACCCAUGUGCCCGCAUGGUCCGGGUCCUGAGAGUAGAAGGAGGAGCGA,50.9,43.2,,
ACGUGUAAUACAGGAUAUGUUAUGGAUUAAUCAACCAGUUAUUACGUUUCGACAGAAGGGUAUACAUGAGGAUCACCCAUGUUA,22.3,17.9,,
GUGUACAGAGGAUAUGCACGAGGAGUUACGAAAGUAACUUCACAUGAGGAUCACCCAUGUAGAAGGCUGUACAC,14.4,17.8,,
GGCUCCGCUCGAGGAUAUAGCUGCAUGUAGUGUCCUGAGGCACAUGAGGAUCACCCAUGUGUAGGCUAGAAGGCGACGGACACU,8.81,26.2,,
ACUUGUAAGCAGAAGGCAGUCAUUAUAUUCAUCAUGUAGACAUGAGGAUCACCCAUGUAUAGUACUGAGGAUAUGCAUCGAUAG,6.75,10.3,,
GUCUGAUUGUAGAAGGUACUUAAUACUCAUGUAACAUGAGGAUCACCCAUGUAUCAACAAUAUUGUAAGGAUAUACAUAUCUCA,,,478,258
AGGAGAAAUGUAGGAUAUGGAUAUAUAUAUGGGCAAAGCGCAUAUAUAUAUCCAGAAGGACAUGAGGAUCACCCAUGUUUCCCU,11.8,13,,
CCUGGCUUAGGAUAUACAGGAACCGAGAACCCGGAAGUGAAACAUGAGGAUCACCCAUGUAGAAGGAAGAAAGC,26.8,23.1,,
GUGUAUAGCCUCGAGGAUAUCCUGUAAUGCACAUGAGGAUCACCCAUGUAUGAGCGAGUUUUUUGGGAGAAGGCGAGUUAUCGGU,,,26.6,16.9
GGUUAUUGCAAGGAUAUGCUUAUUUGAGAAAUUGCAGAAGGUGCAACAUGAGGAUCACCCAUGUUGGAUGGGUU,65.2,278,,
UCGUUUAUACAAGGAUAUCAAUUUUAGCUUAAUUCAACAUGAGGAUCACCCAUGUAACUAUGGAGUGAGAAGGUGUAAUGGCUU,,,522,222
UAGAUGGGAGGAUAUACGUAGAUGCAGAUUCGUGUGGUGCUACAUGAGGAUCACCCAUGUAGAAGGCCCGUCUU,17,98.1,,
CUGCUAGUUGAGAAGGGACAACUUGGUGAUCGGACAUGAGGAUCACCCAUGUCAGGAUAUCAGGGUAGACCCAGCAGGGUGAAA,6.56,7.83,,
AAAAAAAAUGUGUAGGAUAUCAGUAAAAAUACAUGAGGAUCACCCAUGUUCAAAAAAAAAAAAACUGAGAAGGACGUGGAUGGUCC,,,79,59.9
